Source: ChEMBL document CHEMBL3994666 (ACS Med Chem Lett, 2017)
pIC50: −log10 of the molar value. ≈ marks a conversion by molar mass, not a printed value. Calls of active or inactive are those of the source. The rule behind the calls is not given here.

Key:
[1] = Solubility of the compound in phosphate buffer at pH 7.2 at 10 mg/ml after 24 hrs by UV-HPLC method; type: physicochemical
In short: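 Solubility measured at pH 7.2. Values are mean ± SD, n = 2.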

[2] = Stability in Sprague-Dawley rat liver S9 fraction assessed as compound remaining at 1 uM incubated for 90 mins in absence of NADPH by LC-MS/MS analysis; type: ADME, tissue-based; settings: read-out: Stability
In short: (§1)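 Compound incubated with liver S9 fraction for 90 min without NADPH. Values are mean ± SD, n ≥ 3.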

PBMC [3] = experiment: Anti-inflammatory activity in human PBMC assessed as inhibition of LPS-induced GMCSF production pretreated for 1 hr followed by LPS stimulation measured after 20 hrs; type: functional, cell-based
PBMC [4] = experiment: Anti-inflammatory activity in human PBMC assessed as inhibition of LPS-induced IL-8 production pretreated for 1 hr followed by LPS stimulation measured after 20 hrs; type: functional, cell-based
Mus musculus [5] = experiment: In vivo inhibition of LMP2 in Balb/c mouse assessed as residual activity in blood at 1 mg/kg, iv administered as single bolus dose using PEG300/WFI formulation after 1 hr by ELISA relative to control; type: functional
In short: (§2)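 Mice dosed intravenously at nominal doses. Blood collected 1 h later and proteasome active-site activity (LMP2, LMP7, β5) measured by ProCISE subunit-specific ELISA. Expressed as % activity remaining relative to control.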

PBMC [6] = experiment: Cytotoxicity against human PBMC assessed as decrease in cell viability by CellTiter-Glo assay; type: cell-based
In short: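 PBMC viability read out with CellTiter-Glo. IC50 derived from the viability signal.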

PBMC [7] = experiment: Anti-inflammatory activity in human PBMC assessed as inhibition of LPS-induced IL-12/23 p40 production pretreated for 1 hr followed by LPS stimulation measured after 20 hrs; type: functional, cell-based
Mus musculus [8] = experiment: In vivo inhibition of LMP7 in Balb/c mouse assessed as residual activity in blood at 1 mg/kg, iv administered as single bolus dose using PEG300/WFI formulation after 1 hr by ELISA relative to control; type: functional; in short: as §2
PBMC [9] = experiment: Anti-inflammatory activity in human PBMC assessed as inhibition of LPS-induced TNF-alpha production pretreated for 1 hr followed by LPS stimulation measured after 20 hrs; type: functional, cell-based
PBMC [10] = experiment: Anti-inflammatory activity in human PBMC assessed as inhibition of LPS-induced Il-1b production pretreated for 1 hr followed by LPS stimulation measured after 20 hrs; type: functional, cell-based
Mus musculus [11] = experiment: In vivo inhibition of proteasome beta5 in Balb/c mouse assessed as residual activity in blood at 1 mg/kg, iv administered as single bolus dose using PEG300/WFI formulation after 1 hr by ELISA relative to control; type: functional; in short: as §2
PBMC [12] = experiment: Anti-inflammatory activity in human PBMC assessed as inhibition of LPS-induced IL-6 production pretreated for 1 hr followed by LPS stimulation measured after 20 hrs; type: functional, cell-based
[13] = Stability in Balb/c mouse liver S9 fraction assessed as compound remaining at 1 uM incubated for 90 mins in absence of NADPH by LC-MS/MS analysis; type: ADME, tissue-based; settings: read-out: Stability; in short: as §1
[14] = Stability in human liver S9 fraction assessed as compound remaining at 1 uM incubated for 90 mins in absence of NADPH by LC-MS/MS analysis; type: ADME, tissue-based; settings: read-out: Stability; in short: as §1
[15] = target: T1, Proteasome Macropain subunit MB1 (Homo sapiens, UniProt P28074); experiment: Inhibition of proteasome beta5 in human MOLT4 cell lysate after 1 hr by ELISA
T1 sequence (P28074 whole entry): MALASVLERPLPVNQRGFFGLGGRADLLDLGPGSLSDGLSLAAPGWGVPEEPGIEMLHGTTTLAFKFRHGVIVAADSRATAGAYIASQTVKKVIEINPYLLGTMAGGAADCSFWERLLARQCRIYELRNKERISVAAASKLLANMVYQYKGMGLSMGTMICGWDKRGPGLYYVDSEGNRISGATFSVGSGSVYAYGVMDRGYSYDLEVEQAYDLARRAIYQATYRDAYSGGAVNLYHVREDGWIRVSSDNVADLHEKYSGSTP
In short: (§3)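 ProCISE subunit-specific ELISA of proteasome catalytic active sites in cell lysate. Values are mean ± SD, n ≥ 2.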

Mus musculus [16] = experiment: In vivo inhibition of LMP7 in Balb/c mouse assessed as residual activity in blood at 2 mg/kg, iv administered as single bolus dose using 10% EtOH/25% PEG300 formulation after 1 hr by ELISA relative to control; type: functional; in short: as §2
Mus musculus [17] = experiment: In vivo inhibition of LMP2 in Balb/c mouse assessed as residual activity in blood at 2 mg/kg, iv administered as single bolus dose using 10% EtOH/25% PEG300 formulation after 1 hr by ELISA relative to control; type: functional; in short: as §2
[18] = target: T2, Proteasome subunit beta type-10 (Homo sapiens, UniProt P40306); experiment: Inhibition of MECL1 in human MOLT4 cell lysate after 1 hr by ELISA
T2 sequence (P40306 whole entry): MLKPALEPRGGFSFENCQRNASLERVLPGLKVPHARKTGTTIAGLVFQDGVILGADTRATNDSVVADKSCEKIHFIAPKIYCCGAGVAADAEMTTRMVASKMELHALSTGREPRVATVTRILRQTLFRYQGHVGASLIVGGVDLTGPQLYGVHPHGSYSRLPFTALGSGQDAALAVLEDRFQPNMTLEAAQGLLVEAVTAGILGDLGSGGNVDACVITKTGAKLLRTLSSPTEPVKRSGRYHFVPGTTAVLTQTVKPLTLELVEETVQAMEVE

Mus musculus [19] = experiment: In vivo inhibition of proteasome beta5 in Balb/c mouse assessed as residual activity in blood at 2 mg/kg, iv administered as single bolus dose using 10% EtOH/25% PEG300 formulation after 1 hr by ELISA relative to control; type: functional; in short: as §2
[20] = target: T3, Proteasome subunit beta type-8 (Homo sapiens, UniProt P28062); experiment: Inhibition of LMP7 in human MOLT4 cell lysate after 1 hr by ELISA; in short: as §3
T3 sequence (P28062 whole entry): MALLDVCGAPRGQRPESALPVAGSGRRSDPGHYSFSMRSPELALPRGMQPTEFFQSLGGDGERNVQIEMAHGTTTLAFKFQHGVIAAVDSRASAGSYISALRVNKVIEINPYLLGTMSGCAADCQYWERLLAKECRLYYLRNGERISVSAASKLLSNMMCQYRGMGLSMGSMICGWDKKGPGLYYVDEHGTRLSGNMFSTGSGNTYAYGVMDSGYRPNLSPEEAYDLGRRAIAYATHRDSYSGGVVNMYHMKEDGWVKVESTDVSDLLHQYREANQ

[21] = target: T4, Proteasome subunit beta type-9 (Homo sapiens, UniProt P28065); experiment: Inhibition of LMP2 in human MOLT4 cell lysate after 1 hr by ELISA; in short: as §3
T4 sequence (P28065 whole entry): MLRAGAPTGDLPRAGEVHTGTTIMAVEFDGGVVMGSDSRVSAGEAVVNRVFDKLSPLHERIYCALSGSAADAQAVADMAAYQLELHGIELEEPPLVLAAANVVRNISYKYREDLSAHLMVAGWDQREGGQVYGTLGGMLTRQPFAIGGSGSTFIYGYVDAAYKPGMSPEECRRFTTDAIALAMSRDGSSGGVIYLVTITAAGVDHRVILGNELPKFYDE

Mus musculus [22] = experiment: In vivo inhibition of LMP7 in Balb/c mouse assessed as residual activity in blood at 1 mg/kg, iv administered as single bolus dose using 10% EtOH/25% PEG300 formulation after 1 hr by ELISA relative to control; type: functional; in short: as §2
Mus musculus [23] = experiment: In vivo inhibition of LMP2 in Balb/c mouse heart at >1 mg/kg, iv administered as single bolus dose using 10% EtOH/25% PEG300 formulation after 1 hr by ELISA relative to control; type: functional
Mus musculus [24] = experiment: In vivo inhibition of LMP2 in Balb/c mouse liver at >1 mg/kg, iv administered as single bolus dose using 10% EtOH/25% PEG300 formulation after 1 hr by ELISA relative to control; type: functional
Mus musculus [25] = experiment: In vivo inhibition of proteasome beta5 in Balb/c mouse assessed as residual activity in blood at 1 mg/kg, iv administered as single bolus dose using 10% EtOH/25% PEG300 formulation after 1 hr by ELISA relative to control; type: functional; in short: as §2
Mus musculus [26] = experiment: In vivo inhibition of LMP2 in Balb/c mouse assessed as residual activity in blood at 1 mg/kg, iv administered as single bolus dose using 10% EtOH/25% PEG300 formulation after 1 hr by ELISA relative to control; type: functional; in short: as §2
Mus musculus [27] = experiment: In vivo inhibition of LMP2 in Balb/c mouse brain at >1 mg/kg, iv administered as single bolus dose using 10% EtOH/25% PEG300 formulation after 1 hr by ELISA; type: functional, organism-based
Mus musculus [28] = experiment: In vivo inhibition of LMP2 in Balb/c mouse kidney at >1 mg/kg, iv administered as single bolus dose using 10% EtOH/25% PEG300 formulation after 1 hr by ELISA relative to control; type: functional

Row | solubility at 24 h [1] [µg/mL] | remaining at 1.5 h, 1 µM [2] [%] | remaining at 1.5 h, 1 µM [13] [%] | remaining at 1.5 h, 1 µM [14] [%] | pIC50 [15] | pIC50 [18] | pIC50 [20] | pIC50 [21] | SMILES | pIC50 (PBMC [3]) | pIC50 (PBMC [4]) | pIC50 (PBMC [6]) | pIC50 (PBMC [7]) | pIC50 (PBMC [9]) | pIC50 (PBMC [10]) | pIC50 (PBMC [12]) | other results
1 | 461 (≈ 0.794 mM) | 23.3 | 106 | 8.6 |  |  |  |  | COc1ccc(C[C@H](NC(=O)[C@H](C)NC(=O)CN2CCOCC2)C(=O)N[C@@H](Cc2ccccc2)C(=O)[C@@]2(C)CO2)cc1 | 6.66 | 5.95 | 5.47 | 6.92 | 6.25 | 5.83 | 6.62 | Activity (Mus musculus [5]): 95%; Activity (Mus musculus [8]): 65.3%; Activity (Mus musculus [11]): 99.8%
2 | 166 (≈ 0.33 mM) | 8 | 0.4 | 1.1 | 4.74 | < 3.60 | 5.32 | 6.85 | COc1ccc(C[C@H](NC(=O)c2cccc(=O)[nH]2)C(=O)N[C@@H](Cc2ccccc2)C(=O)[C@@]2(C)CO2)cc1 | < 4.60 | < 4.60 | < 4.60 | < 5.25 | < 4.60 | < 4.60 | < 4.80 | Activity (Mus musculus [16]): 98.3%; Activity (Mus musculus [17]): 83%; Activity (Mus musculus [19]): 90.7%
3 | 6640 (≈ 16.1 mM) | 92.3 | 90.9 | 81.5 | 5.16 | < 3.60 | 5.37 | 7.29 | C[C@]1(C(=O)[C@H](Cc2ccccc2)NC(=O)[C@H](CO)NC(=O)c2cccc(=O)[nH]2)CO1 | < 4.60 | < 4.60 | < 4.60 | < 5.01 | < 4.60 | < 4.60 | < 4.72 | Activity (Mus musculus [22]): 102.5%; inhibition (INH) (Mus musculus [23]): >50%; inhibition (INH) (Mus musculus [24]): >50%; Activity (Mus musculus [25]): 101.7%; Activity (Mus musculus [26]): 31.1%; inhibition (Mus musculus [27]): inactive; inhibition (INH) (Mus musculus [28]): >50%
4 | 7520 (≈ 18.9 mM) | 58.8 | 85.1 | 25.3 | 4.37 | < 3.60 | 4.35 | 6.95 | C[C@H](NC(=O)c1cccc(=O)[nH]1)C(=O)N[C@@H](Cc1ccccc1)C(=O)[C@@]1(C)CO1 |  |  |  |  |  |  |  | 
